Assay outcomes from PubChem.
This is one part of a sample in which hits are shown more often than they occur.
HUVEC inhibit = human endothelial cell proliferation inhibition; 86,000 compounds, 1.1% hits; viability, % at 10 µM (by protocol); HUVEC proliferation, CellTiter-Glo luminescence, 72 h; active compounds read low;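 active means viability at or below 30%; inactive means viability above 30%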;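 further: 100% = median luminescence of DMSO-only cell control wells on each plate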
H69AR inhibit = growth inhibitors of human H69AR lung tumor cells; H69AR lung tumor viability, ATP luminescence, 72 h; active compounds read low; viability, % at 10 µM; 85,000 compounds, 6% hits; AID 598;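 active means viability at or below 40%; inactive means viability above 40%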;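 further: multidrug resistant small cell line overexpressing MRP-1 efflux transporter; 100% = mean luminescence of untreated control wells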
HCT116 bCat-KO = beta-catenin-lacking colon tumor cell growth suppression | 140,000 compounds, 1.5% hits | AID 818 | HCT116 beta-catenin knockout viability, CellTiter-Glo, 60 h; active compounds read low | viability, % at 10 µM;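 active means viability at or under a set limit, the compound median less 4 SD, cut at about 6% in these data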;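 further: 0% = Hyamine 1622 control at 20 µM and 100% = untreated cell control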
Lung fibro prol = blocks proliferation of human lung fibroblasts. LL 47 human lung fibroblast viability, ATP luminescence; active compounds read low. viability, % at 10 µM. 85,000 compounds, 1.1% hits. AID 719;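 active means viability at or below 50% in the single dose screen; inactive means viability above 50%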;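 further: compound exposure lasted 72 h before the ATP readout; 100% = median luminescence of untreated cell-only wells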
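test system = LL 47 human lung fibroblasts | amount = 1,150 fibroblasts seeded per well | medium = 15% FBS in IMEM | times = overnight cell rest, 72 h compound treatment at 37 °C | measured by = CellTiter-Glo luminescence measuring cellular ATP | read-out = viability percentage against median untreated-cell control | benchmarks = cell-only wells, no compound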
PTEN del growth = PTEN-deleted cell growth suppression. 140,000 compounds, 1.2% hits. HCT116 PTEN-null viability, CellTiter-Glo, 60 h; active compounds read low. viability, % at 10 µM;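 active means viability at or below a set limit, 4 SD under the median of all tested compounds, cut at about 3.7% in these data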;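 further: PTEN knockout HCT116 line with beta catenin targeted HCT116 as companion control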
* hit, by the source's call; . = no result given.

SMILES | HUVEC inhibit | H69AR inhibit | HCT116 bCat-KO | Lung fibro prol | PTEN del growth
CCOc1ccc(N(CC(=O)Nc2ccccc2C)S(=O)(=O)c2c(C)noc2C)cc1 | 50 | 19* | 10 | 49* | 12
Cc1ccc2c(c1)cc(CN(Cc1ccccc1)C(=O)N(C)C)c1nnnn12 | 95 | 91 | . | 101 | .
Nc1ccc2nc(-c3cccs3)[nH]c2c1 | 71 | 22* | 90 | 87 | 97
CCOc1cc(CNc2ccc(N3CCCC3)cc2)cc(Cl)c1OC | . | . | 50 | . | 63
Cc1ccc(C2=NN(C(=O)CCl)C(c3cccs3)C2)o1 (stereo not given) | . | . | 3.6* | . | 2.1*
c1ccc2sc(N3CCOCC3)nc2c1 | 102 | 94 | 99 | 110 | .
O=C(NCC1CCCO1)C1CCN(S(=O)(=O)N2CCCC2)CC1 (stereo not given) | 84 | 101 | 102 | . | 96
CCCC(=O)OCCNc1cc(SCCC(=O)OC)c2nonc2c1[N+](=O)[O-] | . | . | 87 | . | 95
C=CCC(C)(NCc1ccccc1)c1ccco1 (stereo not given) | 102 | 94 | 97 | 104 | 99
Cc1cc(N/N=C/c2ccc(O)cc2O)nc(-c2ccccc2O)n1 | . | . | 5.9* | . | 2.7*
CC(COc1ccccc1)N(CCCl)Cc1ccccc1 (stereo not given) | 87 | 1.7* | 95 | 85 | 98
CCOc1ccc(-c2cc(C(=O)N3CCN(c4ccccn4)CC3)c3ccccc3n2)cc1 | 52 | 18* | 20 | 57 | 22
O=C(NCc1ccc2c(c1)OCO2)c1ccc(N2CCCC2=O)cc1 | . | . | 98 | . | 99
Cc1cc(Cl)ccc1N=c1ssnc1Cl | 40 | 2.2* | 13 | 101 | 58
O=C(NC(NC(=S)Nc1c(Cl)cc(Cl)cc1Cl)C(Cl)(Cl)Cl)OCc1ccccc1 (stereo not given) | . | . | 5.9* | . | 5
CCOc1ccc(-c2nnc(Nc3ccc(OC)c(C(=O)N4CCCCC4)c3)c3ccccc23)cc1 | . | . | 56 | . | 46
CC(NC(=O)CCl)c1ccc(Cl)c(Cl)c1 (stereo not given) | . | . | 2.9* | . | 3.8*
CCN1CCCC1CNC(=O)Cn1cnc2sc(C)c(S(=O)(=O)N3CCC(C)CC3)c2c1=O (stereo not given) | 99 | 82 | 79 | 106 | 81
CCn1c(SCC(=O)c2ccc(O)c(O)c2)nnc1-c1ccccc1OC | 76 | 36* | 67 | 79 | 96
O=C(COc1c(Cl)cc(Cl)cc1Cl)c1ccc(Cl)cc1 | . | . | 83 | . | 95
Cc1ccc(SCc2ccc(C(=O)NCc3ccncc3)cc2)cc1 | . | . | 74 | . | 78
O=C(CSc1nc2ccccc2o1)NCCOc1ccccc1 | 93 | 94 | 94 | 96 | 99
Cc1cccc(-c2noc(CN(C(=O)C(c3ccccc3)c3ccccc3)C(C)C)n2)c1 | 97 | 75 | 51 | 82 | 60
CCN(CC)C(=S)SCC(=O)c1ccccc1 | . | . | 110 | . | 104
CCS(=O)(=O)CCSc1nc2ccccc2o1 | 112 | 89 | 96 | 111 | 87
SMILES | HUVEC inhibit | H69AR inhibit | HCT116 bCat-KO | Lung fibro prol | PTEN del growth
CCOc1ccc(C2/C(=C(\O)c3c(C)[nH]c(C(=O)OC)c3C)C(=O)C(=O)N2CCN(C)C)cc1 (stereo not given) | 105 | 92 | 0.7* | 90 | 0.7*
COc1cccc(-c2nnc3sc(-c4ccc(C)cc4)nn23)c1 | . | . | 50 | . | 48
O=C(CCc1ccc(S(=O)(=O)NC2CCCCC2)cc1)N(Cc1ccccc1)Cc1ccccc1 | . | . | 54 | . | 47
COc1cc(C2Nc3ccc4ncccc4c3C3=C2C(=O)CCC3)cc(OC)c1O (stereo not given) | 59 | 27* | 22 | 56 | 27
Cc1ccc2[nH]c3c(c2c1)CN(C(=O)CN1CCN(c2cccc(C)c2C)CC1)CC3 | 69 | 42 | 67 | 106 | 66
C=CCn1c(SCC(=O)c2[nH]c(C)c(C(=O)OC)c2C)nc2scc(-c3ccc(OC)c(OC)c3)c2c1=O | . | . | 4.1* | . | 2.5*
Cc1ccc(NC(=O)CC(O)(C(F)(F)F)C(F)(F)F)cc1 | 110 | 22* | 100 | 96 | 90
N=c1c(C(=O)NCc2ccco2)cc2c(=O)n3ccccc3nc2n1Cc1ccccc1 | 79 | 46 | 55 | 91 | 45
Cc1ccc(-c2nn(C)c(=O)c3ccccc23)cc1CNC(=O)Cn1nc(-c2ccccc2)c2ccccc2c1=O | 86 | 1.6* | 89 | 99 | 101
CCN1CCN(c2ncc3c(n2)CC(c2cc(OC)c(OC)c(OC)c2)CC3=O)CC1 (stereo not given) | 51 | 17* | 15 | 51 | 18
COc1cc(Cn2c(C(=O)O)cc3sccc32)cc(OC)c1OC | 93 | 83 | 101 | 97 | 96
CCCn1c(NC(=O)c2ccc(C)cc2)nc2ccccc21 | 87 | 52 | 26 | 67 | 37
Cc1ccc(-c2nnc(-c3ccc(NC(=O)Cc4cccs4)cc3)o2)cc1 | . | . | 1.2* | . | 1.4*
Nc1nnc(-c2cc3ccccc3oc2=O)s1 | 87 | 95 | 75 | 100 | 81
Cc1nnc(NC(=O)c2ccc(S(=O)(=O)N(C)Cc3ccccc3)cc2)o1 | 85 | 24* | 38 | 97 | 34
CCOC(=O)c1c(C)[nH]c(C(=O)OCC(=O)Nc2cc(Cl)ccc2OC)c1C | 65 | 2.6* | 10 | 66 | 12
c1ccc2c(Nc3nc(N4CCOCC4)c4ccccc4n3)cccc2c1 | . | . | 62 | . | 48
CCOc1ccc(-c2nnn(CC(=O)Nc3ccccc3OC)n2)cc1OCC | 42 | 11* | 116 | 78 | 99
CC(C)(C)c1cc(NCCCn2ccnc2)n2ncc(-c3ccc(Cl)cc3)c2n1 | 8.7* | 5.2* | 20 | 45* | 25
N/C(=N\c1nc2c(c(=O)[nH]1)CCC2)Nc1ccccc1C(F)(F)F | . | . | 73 | . | 86
COc1cccc2sc(N3CCN(c4nc5ccccc5s4)CC3)nc12 | 26* | 3.2* | 1.8* | 74 | 2.4*
Cc1ccc2c(c1)c1c3n2CCN(C(=O)Cn2c(-c4ccccc4)noc2=O)C3CCC1 (stereo not given) | 92 | 86 | 69 | 97 | 60
COc1ccc(CCNc2c([N+](=O)[O-])c(=O)oc3ccccc23)cc1OC | . | . | 101 | . | 104
O=C(CNC(=O)c1ccc2ccccc2c1)OCC(=O)N1CCN(S(=O)(=O)c2ccc3ccccc3c2)CC1 | . | . | 83 | . | 88
COc1ccc(N/N=C(\C#N)C(N)=O)cc1 | . | . | 96 | . | 99
CCOC(=O)c1sc(-c2ccccc2)cc1NC(=O)c1ccc(S(=O)(=O)N(CCOC)CCOC)cc1 | . | . | 47 | . | 55
CCC(=C(c1ccc(OC)cc1)c1ccc(OC)cc1)c1cn(CC(O)CN2CCN(C)CC2)c2ccccc12 (stereo not given) | 3.0* | 1.6* | 2.1* | 21* | 1.7*
CCOC(=O)C1CCCN(C(=O)C2CCN(Cc3nc(-c4ccc(Cl)cc4)oc3C)CC2)C1 (stereo not given) | 87 | 74 | . | 103 | .
